Screening results from PubChem BioAssay.
Lmaj promast: inhibitors of Leishmania major promastigote growth; Leishmania major promastigotes, resazurin fluorescence viability; inhibition, % at 10 µM; 200,000 compounds, 9% hits; AID 1063; in the data active = inhibition above about 50%;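 note: promastigotes grown with compound for 44 hours at 28 °C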
Dynein cargo inh: dynein cargo transport inhibition | 220,000 compounds, 0.47% hits | 3617.4 mouse cells, GR-EGFP nuclear translocation imaging; test concentration mostly 20 µM; stimulated with dexamethasone, 1 µM; stronger effect = lower value | z-score, hits read low;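 active = plate z-score of nuclear minus cytoplasmic receptor signal below a set negative limit, without overly bright fluorescence or cell loss, cut at about -3.5 in these data, passing the limit was not always enough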;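 note: z-score of nuclear minus cytoplasmic ring GR-EGFP intensity difference per well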
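Medium: Induction medium lacking tetracycline, stripped serum | Probe or stimulus: 1.0 µM final dexamethasone stimulus | Schedule: 48 h induction, then 1 h compound, then 30 min agonist, 37 °C | Signal: Automated 10x imaging of fixed Hoechst-stained cells | Evaluation: Per-cell GR-EGFP intensity, nucleus versus surrounding cytoplasmic ring, well-averaged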
MT stabilizer: microtubule stabilization, imaging screen | HeLa tubulin immunostaining HCS, 24 h; share of cells brighter than vehicle mean+2SD | % tubulin-high responders, % at 10 µM | 200,000 compounds, 0.83% hits;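 active = plate Z-score above 3 for both tubulin-high and condensed-nucleus cell shares, with cell loss under 80%, at 10 µM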;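 note: anti alpha tubulin signal scored within the nucleus-defined area of each cell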
Autophagy mod: autophagy modulation, high-content screen | MEF GFP-LC3 puncta imaging; test concentration mostly 10 µM | AID 463193 | 190,000 compounds, 0.98% hits | calls only at 10 µM (by protocol);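 active = percentage of spot-positive cells more than 3 SD above its plate mean, without a fluorescence outlier flag or 80% toxicity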;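 note: spot-positive cell cutoff set from DMSO-treated cells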
CHOP inhibitor: blocks CHOP induction under ER stress. CHO-K1 CHOP-promoter luciferase, tunicamycin-induced, 15-18 h. inhibition, % at 10 µM. 220,000 compounds, 3.8% hits;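 active = compounds that reduced the stress-induced luciferase reporter signal by more than about 70% of percent inhibition, limit read from the data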;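 note: 0% = tunicamycin plus vehicle and 100% = wells without tunicamycin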
bCat nuc transl: beta-catenin nuclear translocation modulation | HeLa beta-catenin nuclear translocation, immunofluorescence imaging | nuclear translocation activity, % at 5 µM | 190,000 compounds, 0.3% hits;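 active = nuclear translocation activity above 50% at 5 µM, with a well cell count of 50 or more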;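 note: per-cell ratio of nuclear to cytoplasmic median beta-catenin stain intensity; plate controls were DMSO negative control for no effect and GSK-3 inhibitor IX positive control for full effect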
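Test system: human HeLa cell line; Doses: 5 µM primary, 0.02–20 µM confirmation; Incubation: 24 h compound exposure, 37°C; Detection: beta-catenin immunofluorescence imaging with DAPI; Read-out: beta-catenin nuclear/cytoplasmic ratio, % activation.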
* hit, by the source's call. Only some compounds are listed: those with a hit (about 12% of all), similar ones and a draw of the others.

`COc1ccc(/C=N/NC(=O)c2ccc(N(C)S(=O)(=O)c3ccccc3)cc2)cc1OC` gave Lmaj promast 67*, Dynein cargo inh -0.26, MT stabilizer 3, Autophagy mod inactive, CHOP inhibitor 23 and bCat nuc transl 1.
For O=C(CC(NC(=O)c1ccccc1Cl)c1ccccc1)Nc1ccc2c(c1)OCO2 (stereo unspecified) the results were Lmaj promast 100*, Dynein cargo inh -1.8, MT stabilizer 1, Autophagy mod inactive, CHOP inhibitor 45 and bCat nuc transl -1.
For CCC(=O)NC(Nc1sc2c(c1C(=O)OC)CCC2)C(Cl)(Cl)Cl (stereo unspecified) the results were Lmaj promast 73*, Dynein cargo inh 0.18, MT stabilizer 2, Autophagy mod inactive and CHOP inhibitor 43.
Screening COc1cccc(/C=N/NC(N)=S)c1OS(=O)(=O)c1ccccc1 returned Lmaj promast -1, Dynein cargo inh 0.25, MT stabilizer 4, Autophagy mod inactive, CHOP inhibitor 30 and bCat nuc transl -5.
`Cc1ccc(C(=O)c2cc([N+](=O)[O-])ccc2N2CCCCC2)cc1C` gave Lmaj promast 24, Dynein cargo inh 0.39, MT stabilizer 4, Autophagy mod inactive, CHOP inhibitor 17 and bCat nuc transl 78*.
`CCCCOc1ccc(C(=O)Nc2ccc(SC(F)F)cc2)cc1OC` gave Lmaj promast 71*, Dynein cargo inh 0.2, MT stabilizer 3, Autophagy mod inactive, CHOP inhibitor 40 and bCat nuc transl -5.
`Cc1ccccc1/C=C/c1nc2ccccc2c(=O)[nH]1` gave Dynein cargo inh 0.23, CHOP inhibitor 9 and bCat nuc transl 45.
CN(C)c1ccc(O)c2c1CC1CC3[C@@H](N(C)C)C(=O)C(C(N)=O)=C(O)[C@]3(O)C(=O)C1=C2O (stereo partly specified) was read as Lmaj promast 83*, Dynein cargo inh 0.33, MT stabilizer 4, Autophagy mod inactive, CHOP inhibitor 31 and bCat nuc transl 1.
Screening Cc1ccc(CNc2ccc(N3C(=O)CC(C)C3=O)cc2[N+](=O)[O-])cc1 (stereo unspecified) returned Lmaj promast -6, Dynein cargo inh 1.1, MT stabilizer 2, Autophagy mod inactive, CHOP inhibitor 6 and bCat nuc transl -4.
O=C(CSc1cccc[n+]1[O-])c1cc2ccccc2o1 was read as Lmaj promast 95*, Dynein cargo inh -0.24, MT stabilizer 4, Autophagy mod inactive, CHOP inhibitor 10 and bCat nuc transl 0.
O=C(/C=C/c1ccc(Cl)c(Cl)c1)NC1=NCCS1 was read as Lmaj promast -3, Dynein cargo inh 0.27, MT stabilizer 4, Autophagy mod inactive, CHOP inhibitor 37 and bCat nuc transl -1.
c1ccc(-c2ccc(C3=Nn4c(Cn5nnc6ccccc65)nnc4SC3)cc2)cc1 was read as Lmaj promast 8, Dynein cargo inh 0.88, MT stabilizer 2, Autophagy mod inactive, CHOP inhibitor 17 and bCat nuc transl -1.
Screening C=CCNC(=S)NCC=C returned Dynein cargo inh -0.79, CHOP inhibitor 15 and bCat nuc transl 0.
O=C(COc1ccccc1O)NNc1ccccc1 was read as Lmaj promast 74*, Dynein cargo inh 0.24, MT stabilizer 3, Autophagy mod inactive, CHOP inhibitor 0 and bCat nuc transl 6.
For O=C1c2cccc3cccc(c23)C(=O)N1Cc1cccnc1 the results were Dynein cargo inh -0.13, CHOP inhibitor -4 and bCat nuc transl 0.
`CCCCNC(=O)Cn1nc([N+](=O)[O-])c([N+](=O)[O-])c1C` gave Lmaj promast 79*, Dynein cargo inh 0.69, MT stabilizer 4, Autophagy mod inactive, CHOP inhibitor 30 and bCat nuc transl 0.
For OCC1(Cc2ccccc2)CCN(Cc2ccc(-c3ccco3)cc2)CC1 the results were Lmaj promast 91*, Dynein cargo inh -1.8, Autophagy mod inactive, CHOP inhibitor 44 and bCat nuc transl 1.
For COC(=O)c1cccc(NC(=O)C23CC4CC(C2)CC(n2cncn2)(C4)C3)c1 the results were Lmaj promast -6, Dynein cargo inh 0.14, MT stabilizer 3, Autophagy mod inactive, CHOP inhibitor -6 and bCat nuc transl 1.
COc1ccc(CNC(=O)c2cc(C)nn2-c2ccccc2)cc1 was read as Dynein cargo inh -0.1, CHOP inhibitor 12 and bCat nuc transl 0.
Screening COc1ccccc1N1CCN(C(=O)c2ccc(C(C)(C)C)cc2)CC1 returned Lmaj promast 11, Dynein cargo inh -0.45, MT stabilizer 2, Autophagy mod inactive and CHOP inhibitor 96*.
`O=C1Nc2ccccc2Oc2cc([N+](=O)[O-])ccc21` gave Lmaj promast 13, Dynein cargo inh -0.5, MT stabilizer 3, Autophagy mod inactive, CHOP inhibitor 74* and bCat nuc transl -4.
Screening CC(C)OC(=O)[C@H]1[C@H](c2ccc(Cl)cc2)[C@@](C#N)(C(N)=O)[C@@H]2C=CC(C(N)=O)=CN21 returned Lmaj promast -3, Dynein cargo inh -2.1, MT stabilizer 2, Autophagy mod inactive and CHOP inhibitor -4.
COc1ccc(Oc2ncc(CN3CCN(c4ccccc4)CC3)s2)cc1 was read as Lmaj promast -1, Dynein cargo inh 1.4, MT stabilizer 2, Autophagy mod inactive, CHOP inhibitor 59 and bCat nuc transl -6.
For CCn1cc(/C=N/NC(=O)c2cc3c(ccc4ccccc43)o2)c2ccccc21 the results were Lmaj promast 100*, Dynein cargo inh 1.9, MT stabilizer 41*, Autophagy mod inactive, CHOP inhibitor 39 and bCat nuc transl -2.
`CN1CCC(N(C)C(=O)c2sc3cc(F)ccc3c2Cl)CC1` gave Lmaj promast 90*, Dynein cargo inh 0.77, MT stabilizer 4, Autophagy mod inactive, CHOP inhibitor -3 and bCat nuc transl 4.
`COc1cccc(C(=O)COC(=O)c2ccc(NC(C)=O)cc2)c1` gave Lmaj promast 81*, Dynein cargo inh 1.4, MT stabilizer 6, Autophagy mod inactive and CHOP inhibitor -13.
CN(C)S(=O)(=O)c1ccc(C(=O)OCn2nnc3ccccc3c2=O)cc1 was read as Lmaj promast 9, Dynein cargo inh 2.1, MT stabilizer 2, Autophagy mod inactive, CHOP inhibitor 10 and bCat nuc transl 6.
`CS(=O)(=O)N(C(=O)NC(=O)NC12CC3CC(CC(C3)C1)C2)C1CCCCC1` gave Lmaj promast 0, Dynein cargo inh 0.72, MT stabilizer 2, Autophagy mod inactive, CHOP inhibitor 1 and bCat nuc transl -1.
